{"data": "Assay results of several laboratories", "target": "Mitogen-activated protein kinase 3 (MAPK3, Homo sapiens, UniProt P27361)", "note": "Lines come from different studies, so protocols differ."}
{"Compound": "CCCCC(=O)Nc1ccc(-c2ccc3ncn(CCC)c(=O)c3c2)cn1", "assay": "binding, competition with immobilised ligand", "conditions": "0.5 µM", "measurement": "remaining binding", "result": "97%"}
{"Compound": "Cc1ccc(NC(=O)c2ccnc(C(F)(F)F)c2)cc1-c1cc(OCCO)nc(N2CCOCC2)c1", "assay": "binding", "conditions": "1 µM", "measurement": "remaining binding", "result": "100%"}
{"Compound": "Cc1cc(O)c(-c2ccc([C@@H](C)CN(C)C)cc2)c2c1[nH]c(=O)c1sccc12", "assay": "enzyme activity, inhibitor", "conditions": "0.1 µM", "measurement": "inhibition", "result": "15.1%"}
{"Compound": "C=CC(=O)N1CCC[C@@H](n2nc(-c3ccc(Oc4ccccc4)cc3)c3c(N)ncnc32)C1", "assay": "enzyme activity, inhibitor", "conditions": "1 µM", "measurement": "inhibition", "result": "3%"}
{"Compound": "C[C@H]1CC[C@H](n2c3cnccc3c3cnc(Nc4ccc5c(n4)CCN(C(=O)CO)C5)nc32)CC1", "assay": "cell-free assay", "conditions": "1 µM", "measurement": "remaining signal", "result": "100%"}
{"Compound": "N#Cc1ccc(NC(=O)Nc2ccccc2)cc1", "assay": "cell-free assay, competition with immobilised ligand", "conditions": "25 µM", "measurement": "remaining binding", "result": "100%"}
{"Compound": "c1ccc(-c2ccc3c(c2)NC(C2Nc4cc(-c5ccccc5)ccc4O2)O3)cc1 (stereo not shown)", "assay": "enzyme activity, inhibitor, ADP detection", "conditions": "10 µM", "measurement": "inhibition", "result": "54.7%"}
{"Compound": "C#Cc1cc(-c2cc(Nc3nc(N[C@@H](C)c4ccc(F)cn4)ncc3Cl)n[nH]2)ccc1C=O", "assay": "enzyme activity, inhibitor", "conditions": "0.2 µM", "measurement": "inhibition", "result": "5.48%"}
{"Compound": "O=C(O)CCC(=O)OCCN(Cc1ccc(Oc2ccc([N+](=O)[O-])cc2)cc1)C(=O)C(Cl)Cl", "assay": "enzyme activity, inhibitor, ADP detection", "conditions": "10 µM", "measurement": "inhibition", "result": "49.3%"}
{"Compound": "CC#CC(=O)N1CCC[C@H]1c1nc(-c2ccc(C(=O)Nc3ccccn3)cc2)c2c(N)nccn12", "assay": "enzyme activity, inhibitor", "conditions": "1 µM", "measurement": "inhibition", "result": "12%"}
